Measured values as given in ChEMBL document CHEMBL1649279, “The final step of hygromycin A biosynthesis, oxidation of C-5''-dihydrohygromycin A, is linked to a putative proton gradient-dependent efflux” (Antimicrob Agents Chemother, 2009).
pIC50: −log10 of the molar value. Converted amounts (≈) assume the structure as drawn.

Experiments:
[1] = tested on: Escherichia coli; assay: Antimicrobial activity against tolC deficient Escherichia coli by after 2 hrs; type: functional
Summary of the method: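 ΔtolC E. coli grown in 200 μl LB at 37°C for 2 h across a range of antibiotic concentrations, read by A600. MIC is the lowest concentration giving 95% growth inhibition relative to an untreated culture.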

[2] = tested on: Escherichia coli; assay: Inhibition of protein synthesis in Escherichia coli assessed as green fluorescent protein synthesis by coupled transcription-translation assay; type: functional, organism-based
Summary of the method: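 E. coli lysate coupled transcription-translation with a GFP template, run with and without antibiotic at increasing concentrations. GFP measured by fluorescence scanning and native PAGE. Triplicates, expressed as percent of fluorescence without antibiotic.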

[3] = tested on: Streptomyces hygroscopicus; assay: Ratio of Kcat to Km for Streptomyces hygroscopicus recombinant N-terminal His-tagged Hyg26 reductase expressed in Escherichia coli BL21 (DE3)
Summary of the method: (§1)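 His-tagged Hyg26, expressed in E. coli BL21-CodonPlus(DE3) and purified on Ni-NTA. Reductase kinetics: 800 ng enzyme, 50 mM phosphate pH 6 with 2 mM TCEP, 37°C, 15 min. NADH fixed at 60 mM with antibiotic 2–60 mM; for NADH, HA fixed at 20 mM with NADH 0.25–10 mM. DHHA-type product quantified by reverse-phase HPLC peak area. Duplicates averaged and fitted for kinetic parameters.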

[4] = tested on: Streptomyces hygroscopicus; assay: Activity at Streptomyces hygroscopicus recombinant N-terminal His-tagged Hyg26 reductase expressed in Escherichia coli BL21 (DE3); summary of the method: as §1
[5] = tested on: Streptomyces hygroscopicus; assay: Antimicrobial activity against hyg20 deficient Streptomyces hygroscopicus SCH30 by after 48 hrs by agar plate dilution method; type: functional; conditions: SCH30, 48 h
Summary of the method: (§2)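 Spores plated on yeast extract malt extract agar containing a series of HA concentrations, incubated 48 h at 30°C, then scored for growth. MIC taken as the lowest HA concentration preventing visible growth of at least 95% of CFU.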

[6] = tested on: Streptomyces hygroscopicus; assay: Antimicrobial activity against hyg19-hyg20-hyg21 deficient Streptomyces hygroscopicus SCH30 by after 48 hrs by agar plate dilution method; type: functional; conditions: SCH30, 48 h; summary of the method: as §2
[7] = tested on: Streptomyces hygroscopicus; assay: Antimicrobial activity against hyg19 deficient Streptomyces hygroscopicus SCH30 by after 48 hrs by agar plate dilution method; type: functional; conditions: SCH30, 48 h; summary of the method: as §2
[8] = tested on: Streptomyces lividans; assay: Antimicrobial activity against Streptomyces lividans by after 48 hrs by agar plate dilution method; type: functional; summary of the method: as §2
[9] = tested on: Streptomyces hygroscopicus; assay: Antimicrobial activity against wild type Streptomyces hygroscopicus by after 48 hrs by agar plate dilution method; type: functional; summary of the method: as §2
[10] = tested on: Streptomyces hygroscopicus; assay: Antimicrobial activity against hyg28 deficient Streptomyces hygroscopicus SCH30 by after 48 hrs by agar plate dilution method; type: functional; conditions: SCH30, 48 h; summary of the method: as §2

Row | Structure (SMILES) | MIC [1] [µg/mL] | pIC50 [2] | IC90 [2] [nM] | kcat/Km [3] [×10³ /M/s] | Km [4] [mM] | kcat [4] [s⁻¹] | MIC [5] [µg/mL] | MIC [6] [µg/mL] | MIC [7] [µg/mL] | MIC [8] [µg/mL] | MIC [9] [µg/mL] | MIC [10] [µg/mL]
1 | CO[C@@H]1[C@H](O)[C@@H](O)[C@@H](NC(=O)/C(C)=C/c2ccc(O[C@@H]3O[C@H](C(C)O)[C@@H](O)[C@@H]3O)c(O)c2)[C@@H](O)[C@@H]1O (stereo partly drawn) [5'-DIHYDROMETHOXYHYGROMYCIN A] | 150 (≈ 291 µM) | 5.13 | 50000 |  |  |  |  |  |  |  |  | 
2 | C/C(=C\c1ccc(O[C@@H]2O[C@H](C(C)O)[C@@H](O)[C@@H]2O)c(O)c1)C(=O)N[C@@H]1[C@H](O)[C@@H](O)[C@@H](O)[C@@H](O)[C@@H]1O (stereo partly drawn) | 150 (≈ 299 µM) | 5.57 | 14100 |  |  |  |  |  |  |  |  | 

The next lines start with the values.

Row | MIC [1] [µg/mL] | pIC50 [2] | IC90 [2] [nM] | kcat/Km [3] [×10³ /M/s] | Km [4] [mM] | kcat [4] [s⁻¹] | MIC [5] [µg/mL] | MIC [6] [µg/mL] | MIC [7] [µg/mL] | MIC [8] [µg/mL] | MIC [9] [µg/mL] | MIC [10] [µg/mL] | Structure (SMILES)
3 | 150 (≈ 300 µM) | 6.49 | 1000 | 0.9 | 63.6 | 31.7 |  |  |  |  |  |  | CC(=O)[C@H]1O[C@@H](Oc2ccc(/C=C(\C)C(=O)N[C@@H]3[C@H](O)[C@@H](O)[C@@H](O)[C@@H](O)[C@@H]3O)cc2O)[C@@H](O)[C@@H]1O [DESMETHYLENEHYGROMYCIN A]
4 | 150 (≈ 292 µM) | 6.30 | 2000 | 0.9 | 19.8 | 15.5 |  |  |  |  |  |  | CO[C@@H]1[C@H](O)[C@@H](O)[C@@H](NC(=O)/C(C)=C/c2ccc(O[C@@H]3O[C@H](C(C)=O)[C@@H](O)[C@@H]3O)c(O)c2)[C@@H](O)[C@@H]1O [METHOXYHYGROMYCIN A]
5 | 20 (≈ 38.9 µM) | 6.52 | 1500 |  |  |  |  |  |  |  |  |  | C/C(=C\c1ccc(O[C@@H]2O[C@H](C(C)O)[C@@H](O)[C@@H]2O)c(O)c1)C(=O)N[C@@H]1[C@H](O)[C@@H](O)[C@H]2OCO[C@H]2[C@@H]1O (stereo partly drawn)
6 | 10 (≈ 19.6 µM) | 6.74 | 250 | 1 | 5.8 | 5.1 | 300 (≈ 587 µM) | 75 (≈ 147 µM) | 400 (≈ 782 µM) | 20 (≈ 39.1 µM) | 400 (≈ 782 µM) | 300 (≈ 587 µM) | CC(=O)[C@H]1O[C@@H](Oc2ccc(/C=C(\C)C(=O)N[C@@H]3[C@H](O)[C@@H](O)[C@H]4OCO[C@H]4[C@@H]3O)cc2O)[C@@H](O)[C@@H]1O [HYGROMYCIN A]
